Test results published in publication PMC12529337 (RSC Medicinal Chemistry, 2025).
Like-named read-outs stand apart in the source and are kept apart here.

How the values were obtained:
MCF-10A cells = test: MTT assay, normal counterpart MCF-10A; assay type: cell-based, human; details: 72 h, read-out: IC50 MCF-10A
MCF-7 cells = test: MTT assay, anticancer activity, MCF-7; assay type: cell-based, human; details: read-out: IC50 MCF-7
MDA-MB-231 cells [1] = test: MTT assay, anticancer activity, MDA-MB-231; assay type: cell-based, human; details: for IC50: read-out: IC50 MDA-MB-231
[2] = system: ROS production in murine macrophages RAW 264.7; test: ROS production; assay type: cell-based; details: LPS; for ROS reduction: concentration not stated in text (5 or 10 μM); for antioxidant activity (ROS production): lower dosage (5 μM)
How it was run: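 RAW 264.7 cells received the same treatment as in the Griess assay: LPS 1 μg mL−1 plus test compound at 5 or 10 μM, 24 h, 1% FBS. NAC (5 × 103, 10 × 103, 20 × 103 μM) was the positive control. After PBS washing, H2DCFDA 25 μM was added for 40 min at 37 °C. Fluorescence was read at λex 485/λem 535. Results are % ROS from mean fluorescence of co-treated vs LPS-alone wells, three experiments in triplicate.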

[3] = system: NO production in murine macrophages RAW 264.7; test: NO production; assay type: cell-based; details: 24 h, LPS 1 μg/mL
How it was run: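 Plated RAW 264.7 cells were treated after 24 h with test compound (5 or 10 μM, in DMSO) plus LPS 1 μg mL−1 in 1% FBS medium for 24 h. Indomethacin (5, 10, 50 μM) was the positive control. Medium was mixed 1:1 with Griess reagent for 30 min at RT and A540 was read. Results are % NO vs LPS-only, three experiments in triplicate.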

[4] = system: murine macrophages RAW 264.7; test: MTT test, cytotoxicity on RAW 264.7 macrophages; assay type: cell-based; details: for cytotoxicity toward RAW 264.7: 10 μM, 24 h
How it was run: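 RAW 264.7 cells were kept in high-glucose DMEM with 10% FBS at 37 °C and 5% CO2. Cells were seeded in 48-well plates and exposed for 24 h to varying test compound concentrations (in DMSO). Viability was measured by MTT and expressed as % of control. Three independent experiments were run in triplicate.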

[5] = system: iNOS expression in murine macrophages RAW 264.7; test: iNOS expression by immunofluorescence in RAW 264.7; assay type: cell-based; details: 5 μM, co-treated with LPS 1 μg/mL, 24 h
How it was run: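 On coverslips, RAW 264.7 cells received LPS 1 μg mL−1 with test compound (5 μM) or indomethacin (50 μM) in 1% FBS medium for 24 h. Cells were methanol-fixed (−20 °C, 15 min) and incubated overnight at 4 °C with anti-iNOS (1:100, 2% BSA), then Alexa Fluor 568 goat anti-mouse (1:500). DAPI 0.2 μg mL−1 was applied. Images taken at 40× were used for semi-quantitative fluorescence measurement, two independent experiments.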

[6] = biological target: T1, human topoisomerase I (hTopoI) (Homo sapiens, UniProt P11387); test: Human topoisomerase I relaxation assay; assay type: biochemical; details: for inhibition of hTopoI relaxation of supercoiled DNA: pHOT1, 1 h 37 °C, gel
T1 sequence (P11387 1-765): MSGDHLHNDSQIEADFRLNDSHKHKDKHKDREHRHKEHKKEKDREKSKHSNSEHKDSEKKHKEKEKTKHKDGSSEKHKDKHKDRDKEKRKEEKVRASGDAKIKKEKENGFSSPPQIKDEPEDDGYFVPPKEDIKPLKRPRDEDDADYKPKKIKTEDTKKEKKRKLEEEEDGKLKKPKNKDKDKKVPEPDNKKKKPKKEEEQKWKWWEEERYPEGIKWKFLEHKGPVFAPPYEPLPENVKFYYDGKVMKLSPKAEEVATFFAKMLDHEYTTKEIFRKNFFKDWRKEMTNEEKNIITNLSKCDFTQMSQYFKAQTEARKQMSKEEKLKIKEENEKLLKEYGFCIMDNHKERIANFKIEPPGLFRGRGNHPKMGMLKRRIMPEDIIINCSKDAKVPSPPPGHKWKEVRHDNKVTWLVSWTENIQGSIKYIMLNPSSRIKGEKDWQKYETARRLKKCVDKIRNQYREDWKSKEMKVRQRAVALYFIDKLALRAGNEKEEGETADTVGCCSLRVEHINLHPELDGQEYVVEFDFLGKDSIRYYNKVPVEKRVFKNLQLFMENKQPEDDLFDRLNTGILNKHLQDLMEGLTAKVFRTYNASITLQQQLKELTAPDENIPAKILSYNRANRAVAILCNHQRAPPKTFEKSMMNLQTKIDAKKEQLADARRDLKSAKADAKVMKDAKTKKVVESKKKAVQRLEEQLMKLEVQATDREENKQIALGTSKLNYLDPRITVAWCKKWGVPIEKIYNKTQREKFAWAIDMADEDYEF
How it was run: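 Recombinant human topoisomerase I (2 units) with 0.25 μg supercoiled pHOT1 plasmid as substrate. Test compound (in DMSO) at 0.001, 0.01, 0.1 and 1 μM; DMSO vehicle control. Incubated 1 h at 37 °C. Run on a 1% agarose gel in 1× TAE without ethidium bromide, then post-stained with EB ([…], 30 min), washed and viewed under UV.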

MDA-MB-231 cells [7] = test: TUNEL assay, nuclear DNA damage; assay type: cell-based, human; details: 1 μM, 24 h
How it was run: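 MDA-MB-231 cells (DMEM/F12, 5% FBS) were grown on coverslips and treated for 24 h with 1 μM test compound in DMSO or with vehicle. Cells were PBS-washed, methanol-fixed (−20 °C, 15 min) and incubated with the one-step TUNEL (FITC) enzyme for 35 min at 37 °C in the dark. DAPI counterstain was 0.2 mg mL−1 for 10 min at RT. Imaging used fluorescence microscopy at 20× (490/515 nm; DAPI 350/460 nm), three independent experiments.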

[8] = MTT, mean ± SD, normal mammary epithelial cells

C[C@H](c1ccccc1)n1cc[n+](C)c1 [(R)-P1, (R)-3-Methyl-1-(1-phenylethyl)-1H-imidazol-3-ium iodide]
IC50 (MCF-10A cells; Homo sapiens, MCF-10A): 40.3 ± 3.6 µM | IC50 (MCF-7 cells; Homo sapiens, MCF7, 72 h): 34 ± 2.4 µM | IC50 (MDA-MB-231 cells [1]; Homo sapiens, MDA-MB-231, 72 h): 71 ± 6.8 µM

C[C@@H](c1ccccc1)n1cc[n+]([C@@H](C)c2ccccc2)c1.[Cl][Ag] [(S)-AgL2, 1,3-Bis((S)-1′-phenylethyl)imidazolium silver(I) chloride]
IC50 (MCF-10A cells; [8]): 24 ± 1.1 µM | IC50 (MCF-7 cells; MTT, 72 h, mean ± SD): 4.2 ± 0.3 µM | ROS reduction [2]: about 15% | IC50 (MDA-MB-231 cells [1]; MTT, 72 h, mean ± SD): 14.3 ± 1.2 µM

(S)-3-Methyl-1-(1-phenylethyl)-1H-imidazol-3-ium silver(I) iodide [(S)-AgL1]
IC50 (MCF-10A cells; [8]): 77.1 ± 6.8 µM | IC50 (MCF-7 cells; MTT, 72 h, mean ± SD): 7.5 ± 0.8 µM | IC50 MDA-MB-231 (MDA-MB-231 cells [1]; MTT, 72 h, mean ± SD): totally inactive | IC50 (MDA-MB-231 cells [1]; MTT, 72 h, mean ± SD): > 100 µM

C[C@H](c1ccccc1)n1cc[n+]([C@H](C)c2ccccc2)c1.[Cl][Ag] [(R)-AgL2, 1,3-Bis((R)-1′-phenylethyl)imidazolium silver(I) chloride]
IC50 (MCF-10A cells; [8]): 24.8 ± 1.7 µM | IC50 (MCF-7 cells; MTT, 72 h, mean ± SD): 9.7 ± 0.8 µM | ROS reduction [2]: ~12% | IC50 (MDA-MB-231 cells [1]; MTT, 72 h, mean ± SD): 17.6 ± 1.7 µM

C[C@H](c1ccccc1)n1cc[n+]([C@H](C)c2ccccc2)c1.[Cl][Au] [(R)-AuL2, 1,3-Bis((R)-1′-phenylethyl)imidazolium gold(I) chloride]
IC50 (MCF-10A cells; [8]): 7.1 ± 0.5 µM | reduction of NO production ([3]; 5 μM): about 18% | IC50 (MCF-7 cells; MTT, 72 h, mean ± SD): 7 ± 0.6 µM | cytotoxicity toward RAW 264.7 [4]: cytotoxic | antioxidant activity (ROS production) [2]: did not exert any antioxidant activity | IC50 (MDA-MB-231 cells [1]; MTT, 72 h, mean ± SD): 6.9 ± 0.3 µM

C[C@H](c1ccccc1)n1cc[n+](C)c1.[Ag][I] [(R)-AgL1, (R)-3-Methyl-1-(1-phenylethyl)-1H-imidazol-3-ium silver(I) iodide]
IC50 (MCF-10A cells; [8]): 72.8 ± 5.8 µM | IC50 (MCF-7 cells; MTT, 72 h, mean ± SD): 11.2 ± 0.6 µM | IC50 (MDA-MB-231 cells [1]; MTT, 72 h, mean ± SD): 20.6 ± 1.4 µM

C[C@@H](c1ccccc1)n1cc[n+]([C@@H](C)c2ccccc2)c1.[Cl][Au] [(S)-AuL2, 1,3-Bis((S)-1′-phenylethyl)imidazolium gold(I) chloride]
IC50 (MCF-10A cells; [8]): 5.3 ± 0.2 µM | intracellular iNOS expression vs LPS-treated cells [5]: net diminution | IC50 (MCF-7 cells; MTT, 72 h, mean ± SD): 1.8 ± 0.1 µM | cytotoxicity toward RAW 264.7 [4]: cytotoxic | antioxidant activity (ROS production) [2]: did not exert any antioxidant activity | IC50 (MDA-MB-231 cells [1]; MTT, 72 h, mean ± SD): 2.3 ± 0.1 µM

C[C@H](c1ccccc1)n1cc[n+]([C@H](C)c2ccccc2)c1 [(R)-P2, 1,3-Bis((R)-1′-phenylethyl)imidazolium chloride]
IC50 (MCF-10A cells; Homo sapiens, MCF-10A): 28.2 ± 1.9 µM | IC50 (MCF-7 cells; Homo sapiens, MCF7, 72 h): 58 ± 4.3 µM | IC50 (MDA-MB-231 cells [1]; Homo sapiens, MDA-MB-231, 72 h): > 100 µM

C[C@H](c1ccccc1)n1cc[n+](C)c1.[Cl][Au] [(R)-AuL1, (R)-3-Methyl-1-(1-phenylethyl)-1H-imidazol-3-ium gold(I) chloride]
inhibition of hTopoI relaxation of supercoiled DNA ([6]; 0.001 μM): partially | inhibition of hTopoI relaxation of supercoiled DNA ([6]; 0.01 μM): totally block | inhibition of hTopoI relaxation of supercoiled DNA ([6]; 0.1 μM): preserved | inhibition of hTopoI relaxation of supercoiled DNA ([6]; 1 μM): preserved | hTopoI inhibiting concentration, times lower than that of (S)-AuL1 ([6]; total inhibition 0.01 vs 1 μM): 100 times | IC50 (MCF-10A cells; [8]): 2.1 ± 0.1 µM | reduction of NO production ([3]; 5 μM): about 18% | IC50 (MCF-7 cells; MTT, 72 h, mean ± SD): 6.8 ± 0.4 µM | cytotoxicity toward RAW 264.7 [4]: cytotoxic | IC50 (MDA-MB-231 cells [1]; MTT, 72 h, mean ± SD): 5.8 ± 0.5 µM

C[C@@H](c1ccccc1)n1cc[n+]([C@@H](C)c2ccccc2)c1 [(S)-P2, 1,3-Bis((S)-1′-phenylethyl)imidazolium chloride]
IC50 (MCF-10A cells; Homo sapiens, MCF-10A): 28.8 ± 1.9 µM | IC50 (MCF-7 cells; Homo sapiens, MCF7, 72 h): 16.3 ± 1.3 µM | IC50 (MDA-MB-231 cells [1]; Homo sapiens, MDA-MB-231, 72 h): 10.8 ± 1.1 µM

C[C@@H](c1ccccc1)n1cc[n+](C)c1 [(S)-P1, (S)-3-Methyl-1-(1-phenylethyl)-1H-imidazol-3-ium iodide]
IC50 (MCF-10A cells; Homo sapiens, MCF-10A): > 100 µM | IC50 (MCF-7 cells; Homo sapiens, MCF7, 72 h): > 100 µM | IC50 (MDA-MB-231 cells [1]; Homo sapiens, MDA-MB-231, 72 h): 87 ± 7.6 µM

COc1ccc2c(c1)c(CC(=O)O)c(C)n2C(=O)c1ccc(Cl)cc1 [Ind, indomethacin, reference compound]
reduction of NO production ([3]; 50 μM): about 26%

N.N.[Cl][Pt][Cl] [Cisplatin, cisplatin, reference compound]
IC50 (MCF-10A cells; [8]): 79.4 ± 1.6 µM | IC50 (MCF-7 cells; MTT, 72 h, mean ± SD): 37.3 ± 1.2 µM | IC50 (MDA-MB-231 cells [1]; MTT, 72 h, mean ± SD): 29.5 ± 0.9 µM

(S)-3-Methyl-1-(1-phenylethyl)-1H-imidazol-3-ium gold(I) chloride [(S)-AuL1]
inhibition of hTopoI relaxation of supercoiled DNA ([6]; 0.001 μM): no inhibition | inhibition of hTopoI relaxation of supercoiled DNA ([6]; 0.01 μM): partially | inhibition of hTopoI relaxation of supercoiled DNA ([6]; 0.1 μM): partially | inhibition of hTopoI relaxation of supercoiled DNA ([6]; 1 μM): totally inhibited | IC50 (MCF-10A cells; [8]): 11.5 ± 0.5 µM | reduction of NO production ([3]; 5 μM): about 33% | reduction of NO production ([3]; 10 μM): ~57% | intracellular iNOS expression vs LPS-treated cells [5]: net diminution | nuclear DNA damage (TUNEL green fluorescence) (MDA-MB-231 cells [7]): marked genomic DNA damage | IC50 (MCF-7 cells; MTT, 72 h, mean ± SD): 1.7 ± 0.1 µM | reduction of ROS production ([2]; 10 μM): ~32% | IC50 (MDA-MB-231 cells [1]; MTT, 72 h, mean ± SD): 0.5 ± 0.1 µM

CC(=O)N[C@@H](CS)C(=O)O [NAC, N-acetyl-cysteine, reference compound]
residual viability vs LPS-treated cells ([4]; 5 × 10^3, 10 × 10^3 and 20 × 10^3 μM, data not shown): about 98.7% | reduction in ROS levels ([2]; 10 × 10^3 μM): about 25% | reduction in ROS levels ([2]; 20 × 10^3 μM): ~40%
